pIC50: −log10 of the molar value. The source made the active and inactive calls. The rule behind the calls is not given here.
Assays:
[1] = tested on: AGS; assay: Induction of apoptosis in human AGS cells assessed as early apoptotic cells at 8 uM after 36 hrs by Annexin-V-FITC/propidium iodide staining based flow cytometry (reference value: 4.44%); format: functional
[2] = target: NEDD8 activating enzyme (Homo sapiens) (UniProt Q8TBC4+Q13564); assay: Inhibition of NAE-mediated CRL neddylation in human AGS cells assessed as increase in CDT1 level up to 10 uM after 24 hrs by Western blot analysis; format: cell-based
How it was run: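 AGS cells given 2, 4, 6, 8 or 10 μM compound or 0.1% DMSO for 24 h, washed in ice-cold PBS and lysed in RIPA on ice. Equal protein loads run by SDS-PAGE: non-reducing for NEDD8/SUMO/Ub conjugates, reducing for p27, NRF2, CDT1 and cleaved caspase-3. Blotted to PVDF with primary antibody overnight at 4 °C and HRP secondary, ECL detection, densitometry. Three repeats.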

[3] = tested on: AGS; assay: Induction of apoptosis in human AGS cells assessed as early apoptotic cells at 4 uM after 36 hrs by Annexin-V-FITC/propidium iodide staining based flow cytometry (reference value: 4.44%); format: functional
[4] = tested on: AGS; assay: Induction of apoptosis in human AGS cells assessed as necrotic cells at 4 uM after 36 hrs by Annexin-V-FITC/propidium iodide staining based flow cytometry (reference value: 1.01%); format: functional
[5] = tested on: AGS; assay: Antiproliferative activity against human AGS cells after 48 hrs by CCK8 assay; format: functional, cell-based
How it was run: (§1)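 Cells seeded at 6 × 10^3 cells/well and left 12 h at 37 °C, 5% CO2. Medium then replaced with serial compound dilutions, bortezomib as positive control. After 48 h, CCK-8 added for 4 h and absorbance read at 450 nm. Three repeats; IC50 from normalized nonlinear regression of inhibition curves.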

[6] = tested on: AGS; assay: Induction of apoptosis in human AGS cells assessed as late apoptotic cells at 8 uM after 36 hrs by Annexin-V-FITC/propidium iodide staining based flow cytometry (reference value: 1.71%); format: functional
[7] = Hemolytic activity against rabbit erythrocytes assessed as hemolysis at 100 uM measured after 1 hr; format: ADME, cell-based, Oryctolagus cuniculus, Erythrocyte; conditions: read-out: Activity
How it was run: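 Rabbit erythrocytes pelleted at 3000 rpm for 10 min, washed twice and resuspended in PBS. Mixed 1:1 with 200 μM compound solution in PBS, 1 h at 37 °C. PBS served as 0% and 1% Triton X-100 as 100% hemolysis. After centrifugation, supernatant hemoglobin read at 540 nm; % hemolysis calculated relative to the Triton and PBS controls.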

[8] = tested on: AGS; assay: Induction of apoptosis in human AGS cells assessed as live cells at 6 uM after 36 hrs by Annexin-V-FITC/propidium iodide staining based flow cytometry (reference value: 92.84%); format: functional
[9] = tested on: AGS; assay: Induction of apoptosis in human AGS cells assessed as necrotic cells at 10 uM after 36 hrs by Annexin-V-FITC/propidium iodide staining based flow cytometry (reference value: 1.01%); format: functional
[10] = tested on: AGS; assay: Induction of apoptosis in human AGS cells assessed as necrotic cells at 8 uM after 36 hrs by Annexin-V-FITC/propidium iodide staining based flow cytometry (reference value: 1.01%); format: functional
[11] = tested on: AGS; assay: Induction of apoptosis in human AGS cells after 36 hrs by Annexin-V-FITC/propidium iodide staining based flow cytometry; format: functional, cell-based
[12] = Antiproliferative activity against human LO2 cells after 48 hrs by CCK8 assay; format: cell-based, L02; conditions: read-out: LC50
[13] = target: Epidermal growth factor receptor (Homo sapiens) (UniProt P00533); assay: Inhibition of EGFR (unknown origin) at 30 uM relative to control
[14] = tested on: AGS; assay: Induction of apoptosis in human AGS cells assessed as early apoptotic cells at 10 uM after 36 hrs by Annexin-V-FITC/propidium iodide staining based flow cytometry (reference value: 4.44%); format: functional
[15] = tested on: K562; assay: Antiproliferative activity against human K562 cells after 48 hrs by CCK8 assay; format: functional, cell-based; conditions: K562, 48 h; how it was run: as §1
[16] = target: RAC-alpha serine/threonine-protein kinase (Homo sapiens) (UniProt P31749); assay: Inhibition of AKT (unknown origin) at 30 uM relative to control
[17] = tested on: AGS; assay: Synergistic antiproliferative activity against human AGS cells assessed as combination index constant at 1.25 uM after 48 hrs in presence of 10 nM BTZ by CCK8 assay; format: functional
How it was run: (§2)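 AGS cells at 6×10^3/well attached for 12 h, then exposed for 48 h to compound, bortezomib, or both at set concentrations. CCK-8 added for 4 h, then OD read at 450 nm. Inhibition rates E used for q = E(combo)/(E1+E2−E1×E2). Triplicate experiments.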

[18] = tested on: AGS; assay: Synergistic antiproliferative activity against human AGS cells assessed as combination index constant at 1.5 uM after 48 hrs in presence of 5 nM BTZ by CCK8 assay; format: functional; how it was run: as §2
[19] = target: Serine/threonine-protein kinase Chk1 (Homo sapiens) (UniProt O14757); assay: Inhibition of CHK1 (unknown origin) at 30 uM relative to control
[20] = tested on: BXPC-3; assay: Antiproliferative activity against human BxPC3 cells after 48 hrs by CCK8 assay; format: functional, cell-based; conditions: BXPC-3, 48 h; how it was run: as §1
[21] = target: Protein kinase C alpha type (Homo sapiens) (UniProt P17252); assay: Inhibition of PKCalpha (unknown origin) at 30 uM relative to control
[22] = tested on: AGS; assay: Induction of apoptosis in human AGS cells assessed as late apoptotic cells at 6 uM after 36 hrs by Annexin-V-FITC/propidium iodide staining based flow cytometry (reference value: 1.71%); format: functional
[23] = tested on: AGS; assay: Cell cycle arrest in human AGS cells assessed as accumulation at sub-G1 phase at 4 uM after 24 hrs by propidium iodide staining based flow cytometry; format: functional
How it was run: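 AGS cells seeded at 1 × 10^5/well and attached 24 h at 37 °C, 5% CO2. Exposed to 4 μM compound for varying times, then fixed in 70% ethanol at −20 °C overnight. Stained with PI/RNase buffer 15–20 min in the dark; 20000 cells per sample read by flow cytometry (488 nm excitation, FL-3 630 nm). Three repeats.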

[24] = tested on: HCT-116; assay: Antiproliferative activity against human HCT116 cells after 48 hrs by CCK8 assay; format: functional, cell-based; conditions: HCT-116, 48 h; how it was run: as §1
[25] = tested on: AGS; assay: Induction of apoptosis in human AGS cells assessed as late apoptotic cells at 4 uM after 36 hrs by Annexin-V-FITC/propidium iodide staining based flow cytometry (reference value: 1.71%); format: functional
[26] = tested on: AGS; assay: Synergistic antiproliferative activity against human AGS cells assessed as combination index constant at 1.5 uM after 48 hrs in presence of 10 nM BTZ by CCK8 assay; format: functional; how it was run: as §2
[27] = Selectivity index, ratio of IC50 for HEK293T cells to IC50 for human AGS cells; format: toxicity; conditions: HEK293T cells versus AGS cells, read-out: Ratio IC50
[28] = target: Serine/threonine-protein kinase PLK1 (Homo sapiens) (UniProt P53350); assay: Inhibition of PLK (unknown origin) at 30 uM relative to control
[29] = tested on: A549; assay: Antiproliferative activity against human A549 cells after 48 hrs by CCK8 assay; format: functional, cell-based; conditions: A549, 48 h; how it was run: as §1
[30] = tested on: AGS; assay: Induction of apoptosis in human AGS cells assessed as live cells at 8 uM after 36 hrs by Annexin-V-FITC/propidium iodide staining based flow cytometry (reference value: 92.84%); format: functional

Chain of Epidermal growth factor receptor (Homo sapiens) (P00533 whole entry): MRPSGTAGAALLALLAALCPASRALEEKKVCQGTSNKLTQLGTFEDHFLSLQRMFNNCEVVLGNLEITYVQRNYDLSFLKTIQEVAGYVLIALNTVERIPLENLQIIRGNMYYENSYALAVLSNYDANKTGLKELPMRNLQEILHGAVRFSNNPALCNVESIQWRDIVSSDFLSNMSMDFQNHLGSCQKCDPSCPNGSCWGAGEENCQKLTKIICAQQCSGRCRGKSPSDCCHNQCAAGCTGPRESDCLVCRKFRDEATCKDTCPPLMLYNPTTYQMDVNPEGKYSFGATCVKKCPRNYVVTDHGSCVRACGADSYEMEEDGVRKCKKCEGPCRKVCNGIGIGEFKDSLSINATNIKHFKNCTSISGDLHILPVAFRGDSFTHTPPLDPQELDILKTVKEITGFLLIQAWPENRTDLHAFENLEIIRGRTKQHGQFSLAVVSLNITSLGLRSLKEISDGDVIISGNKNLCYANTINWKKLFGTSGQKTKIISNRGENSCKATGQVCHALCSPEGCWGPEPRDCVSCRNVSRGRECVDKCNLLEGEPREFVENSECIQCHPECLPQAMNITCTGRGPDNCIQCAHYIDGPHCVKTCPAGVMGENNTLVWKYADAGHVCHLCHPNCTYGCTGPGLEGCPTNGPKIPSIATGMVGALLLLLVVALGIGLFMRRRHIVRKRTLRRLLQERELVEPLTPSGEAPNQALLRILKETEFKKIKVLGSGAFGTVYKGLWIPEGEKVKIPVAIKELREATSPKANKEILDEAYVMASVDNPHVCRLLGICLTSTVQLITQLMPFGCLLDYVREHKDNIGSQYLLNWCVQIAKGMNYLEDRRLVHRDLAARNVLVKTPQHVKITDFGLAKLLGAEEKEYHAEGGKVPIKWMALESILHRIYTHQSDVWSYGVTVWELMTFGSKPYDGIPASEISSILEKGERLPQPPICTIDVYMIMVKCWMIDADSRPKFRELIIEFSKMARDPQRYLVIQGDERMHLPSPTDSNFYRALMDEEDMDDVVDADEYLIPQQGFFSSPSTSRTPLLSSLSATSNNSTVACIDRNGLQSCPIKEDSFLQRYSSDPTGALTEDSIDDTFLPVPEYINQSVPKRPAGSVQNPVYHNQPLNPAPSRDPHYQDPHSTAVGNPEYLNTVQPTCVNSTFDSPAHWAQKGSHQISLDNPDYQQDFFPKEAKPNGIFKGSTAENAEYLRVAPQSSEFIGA
Chain of RAC-alpha serine/threonine-protein kinase (Homo sapiens) (P31749 whole entry): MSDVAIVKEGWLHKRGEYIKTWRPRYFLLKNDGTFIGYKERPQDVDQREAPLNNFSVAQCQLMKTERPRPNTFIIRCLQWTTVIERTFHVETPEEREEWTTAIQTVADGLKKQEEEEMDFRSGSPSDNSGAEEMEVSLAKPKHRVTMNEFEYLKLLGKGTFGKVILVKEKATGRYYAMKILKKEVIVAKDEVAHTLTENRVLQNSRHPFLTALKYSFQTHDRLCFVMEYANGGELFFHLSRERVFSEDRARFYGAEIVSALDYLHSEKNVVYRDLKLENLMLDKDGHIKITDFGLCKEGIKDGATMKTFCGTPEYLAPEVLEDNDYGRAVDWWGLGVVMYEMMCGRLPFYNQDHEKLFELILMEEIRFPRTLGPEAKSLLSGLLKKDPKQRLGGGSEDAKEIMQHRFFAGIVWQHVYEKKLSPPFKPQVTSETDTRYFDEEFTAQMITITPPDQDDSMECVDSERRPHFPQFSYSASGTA
Chain of Serine/threonine-protein kinase PLK1 (Homo sapiens) (P53350 whole entry): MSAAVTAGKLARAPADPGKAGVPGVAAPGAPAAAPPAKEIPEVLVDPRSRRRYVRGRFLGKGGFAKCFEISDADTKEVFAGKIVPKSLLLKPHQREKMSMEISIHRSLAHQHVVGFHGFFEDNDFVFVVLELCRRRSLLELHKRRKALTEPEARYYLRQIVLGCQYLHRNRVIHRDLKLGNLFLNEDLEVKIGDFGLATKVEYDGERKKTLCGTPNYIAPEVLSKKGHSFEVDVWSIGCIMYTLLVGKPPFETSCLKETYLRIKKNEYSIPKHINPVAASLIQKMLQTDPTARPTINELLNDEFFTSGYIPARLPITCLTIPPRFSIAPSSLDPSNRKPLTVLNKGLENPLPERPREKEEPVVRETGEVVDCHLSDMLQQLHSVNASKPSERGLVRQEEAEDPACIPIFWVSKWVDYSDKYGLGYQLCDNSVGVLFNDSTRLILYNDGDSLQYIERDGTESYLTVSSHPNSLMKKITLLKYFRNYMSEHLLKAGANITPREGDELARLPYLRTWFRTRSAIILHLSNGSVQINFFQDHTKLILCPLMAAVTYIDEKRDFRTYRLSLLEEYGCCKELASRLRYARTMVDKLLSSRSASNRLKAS
Chain of Serine/threonine-protein kinase Chk1 (Homo sapiens) (O14757 whole entry): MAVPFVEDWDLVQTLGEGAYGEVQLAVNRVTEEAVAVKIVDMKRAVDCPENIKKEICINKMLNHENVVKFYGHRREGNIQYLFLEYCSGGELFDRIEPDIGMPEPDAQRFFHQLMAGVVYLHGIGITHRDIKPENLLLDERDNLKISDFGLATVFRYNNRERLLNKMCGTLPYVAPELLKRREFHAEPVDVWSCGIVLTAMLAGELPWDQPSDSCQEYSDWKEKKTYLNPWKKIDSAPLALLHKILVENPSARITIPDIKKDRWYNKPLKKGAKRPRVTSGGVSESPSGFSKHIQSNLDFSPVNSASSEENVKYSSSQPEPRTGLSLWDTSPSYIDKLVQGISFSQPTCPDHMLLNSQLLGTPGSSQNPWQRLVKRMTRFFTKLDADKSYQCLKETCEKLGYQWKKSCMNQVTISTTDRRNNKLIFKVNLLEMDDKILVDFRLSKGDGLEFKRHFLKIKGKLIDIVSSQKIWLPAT

## O=c1cc(-c2ccc(-c3ccccc3)cc2)c2ccc(N3CCC(NCCc4ccccc4)CC3)cc2o1
[1]
  Activity: 50.39%
[2]
  inhibition: Active
[3]
  Activity: 7.77%
[4]
  Activity: 1.03%
[5]
  pIC50: 6.12
[6]
  Activity: 35.01%
[7]
  hemolysis at 1 h, 100 µM: < 10%
[8]
  Activity: 14.99%
[9]
  Activity: 9.14%
[10]
  Activity: 4.71%
[11]
  Activity: Dose-dependent effect
[12]
  CC50 at 48 h: 13500 nM
[13]
  inhibition: 2.77%
[14]
  Activity: 38.71%
[15]
  pIC50: 5.61
[16]
  inhibition: 9.87%
[17]
  CI: 1.75
[18]
  CI: 1.15
[19]
  inhibition: 1.01%
[20]
  pIC50: 5.55
[21]
  inhibition: 11.5%
[22]
  Activity: 35.77%
[23]
  Activity: Active
[24]
  pIC50: 5.88
[25]
  Activity: 10.51%
[26]
  CI: 1.35
[27]
  selectivity ratio: 14 to 18
[28]
  inhibition: 5.58%
[29]
  pIC50: 5.67
[30]
  Activity: 9.88%

Source: ChEMBL document CHEMBL4270526, “A novel NAE/UAE dual inhibitor LP0040 blocks neddylation and ubiquitination leading to growth inhibition and apoptosis of cancer cells” (Eur J Med Chem, 2018)
